Molecules are shown by their SMILES. Active and inactive are the calls of the source. No cut-off for these calls is given here.

The target in data set [1] is Sodium-dependent serotonin transporter (Homo sapiens, UniProt P31645). The experiment in a line: Inhibition of human SERT expressed in MDCK cells using [3H]-serotonin as substrate after 10 mins by scintillation counting. It is filed as cell-based. The procedure, abridged: (§1)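 Transfected MDCK cells were washed with PBS-CM and preincubated 10 min at room temperature with compound (0.2–200 or 0.5–500 μM) or vehicle. Uptake of 50 nM radiolabeled substrate then ran for 10 min at room temperature, with RO 41-0960 added for dopamine. Naive MDCK background was subtracted. IC50 came from nonlinear regression of three independent assays run in triplicate.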
Sodium-dependent serotonin transporter, sequence (P31645 whole entry): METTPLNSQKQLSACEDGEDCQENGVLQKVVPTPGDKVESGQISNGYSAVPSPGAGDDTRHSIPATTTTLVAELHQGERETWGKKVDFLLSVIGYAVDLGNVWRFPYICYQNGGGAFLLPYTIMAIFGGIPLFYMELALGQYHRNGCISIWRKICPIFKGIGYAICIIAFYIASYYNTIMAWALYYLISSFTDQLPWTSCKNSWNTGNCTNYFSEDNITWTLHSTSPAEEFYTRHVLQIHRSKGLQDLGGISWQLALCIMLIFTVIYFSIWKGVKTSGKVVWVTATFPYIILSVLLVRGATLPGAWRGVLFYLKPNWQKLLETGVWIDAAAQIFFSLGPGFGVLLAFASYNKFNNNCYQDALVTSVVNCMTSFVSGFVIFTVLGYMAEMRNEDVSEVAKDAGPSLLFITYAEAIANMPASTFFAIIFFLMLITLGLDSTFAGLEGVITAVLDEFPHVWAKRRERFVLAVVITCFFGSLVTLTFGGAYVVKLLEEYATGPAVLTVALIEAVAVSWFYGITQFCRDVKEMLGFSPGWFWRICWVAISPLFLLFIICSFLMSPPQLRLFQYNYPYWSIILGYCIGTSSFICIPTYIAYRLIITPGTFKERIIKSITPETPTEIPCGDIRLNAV

Data set [2] has as its target T1, Sodium-dependent dopamine transporter (Homo sapiens, UniProt Q01959). The experiment in a line: Inhibition of human DAT expressed in MDCK cells using [3H]-dopamine as substrate after 10 mins by scintillation counting. It counts as cell-based. In outline:
as §1

The target in data set [3] is T2, Sodium-dependent noradrenaline transporter (Homo sapiens, UniProt P23975). The experiment in a line: Inhibition of human NET expressed in MDCK cells using [3H]-norepinephrine as substrate at 200 uM after 10 mins by scintillation counting. It counts as cell-based.
T2 sequence (P23975 whole entry): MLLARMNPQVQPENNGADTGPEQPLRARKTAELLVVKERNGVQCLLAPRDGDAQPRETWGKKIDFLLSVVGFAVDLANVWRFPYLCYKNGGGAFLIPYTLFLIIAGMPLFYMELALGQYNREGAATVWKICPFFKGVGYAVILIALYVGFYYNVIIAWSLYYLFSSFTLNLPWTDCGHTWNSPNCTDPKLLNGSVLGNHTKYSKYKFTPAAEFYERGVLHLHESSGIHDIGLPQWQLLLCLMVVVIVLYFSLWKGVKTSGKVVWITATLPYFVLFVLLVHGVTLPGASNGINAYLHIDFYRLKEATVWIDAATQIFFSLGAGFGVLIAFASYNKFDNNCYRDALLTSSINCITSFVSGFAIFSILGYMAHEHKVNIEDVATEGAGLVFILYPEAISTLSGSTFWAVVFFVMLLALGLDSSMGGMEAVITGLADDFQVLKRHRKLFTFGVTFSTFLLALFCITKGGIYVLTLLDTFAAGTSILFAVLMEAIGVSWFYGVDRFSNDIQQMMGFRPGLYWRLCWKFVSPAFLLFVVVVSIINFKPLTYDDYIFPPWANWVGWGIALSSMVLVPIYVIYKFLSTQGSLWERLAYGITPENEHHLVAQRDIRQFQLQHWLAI
The target in data set [4] is T3, Sodium- and chloride-dependent GABA transporter 1 (Homo sapiens, UniProt P30531). The experiment in a line: Inhibition of GAT-1 (unknown origin). The procedure, abridged:
(§2)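 Transporter transiently expressed in COS-7 cells, with compound tested in dose–response (EAATs at 0.5–500 μM) against vehicle. Nonspecific uptake from empty-vector (pcDNA3) COS-7 sister cultures was subtracted. IC50 came from nonlinear regression of at least three independent experiments run in triplicate.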
Target sequence in this assay (P30531 whole entry, looked up): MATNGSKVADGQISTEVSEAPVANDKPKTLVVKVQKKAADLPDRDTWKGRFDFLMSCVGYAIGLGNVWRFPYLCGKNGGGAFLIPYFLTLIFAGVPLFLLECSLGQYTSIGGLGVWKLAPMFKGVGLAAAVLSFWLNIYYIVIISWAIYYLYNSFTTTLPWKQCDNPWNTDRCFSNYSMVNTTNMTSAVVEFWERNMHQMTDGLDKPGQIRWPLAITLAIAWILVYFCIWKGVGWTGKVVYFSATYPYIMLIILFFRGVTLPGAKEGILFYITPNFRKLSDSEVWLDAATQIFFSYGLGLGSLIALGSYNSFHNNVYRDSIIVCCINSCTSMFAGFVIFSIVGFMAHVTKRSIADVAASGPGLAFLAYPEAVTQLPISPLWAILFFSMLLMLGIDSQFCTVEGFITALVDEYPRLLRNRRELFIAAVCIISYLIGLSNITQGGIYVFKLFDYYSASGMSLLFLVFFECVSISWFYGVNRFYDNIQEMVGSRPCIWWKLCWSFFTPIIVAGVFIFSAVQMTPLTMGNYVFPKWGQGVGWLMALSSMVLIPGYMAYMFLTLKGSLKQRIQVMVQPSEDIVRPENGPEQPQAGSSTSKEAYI

For data set [5], the target named is T2, Sodium-dependent noradrenaline transporter. The experiment in a line: Inhibition of human NET expressed in MDCK cells using [3H]-norepinephrine as substrate after 10 mins by scintillation counting. It is filed as cell-based. The procedure, abridged:
as §1

The target in data set [6] is T4, Excitatory amino acid transporter 3 (Homo sapiens, UniProt P43005).
T4 sequence (P43005 whole entry): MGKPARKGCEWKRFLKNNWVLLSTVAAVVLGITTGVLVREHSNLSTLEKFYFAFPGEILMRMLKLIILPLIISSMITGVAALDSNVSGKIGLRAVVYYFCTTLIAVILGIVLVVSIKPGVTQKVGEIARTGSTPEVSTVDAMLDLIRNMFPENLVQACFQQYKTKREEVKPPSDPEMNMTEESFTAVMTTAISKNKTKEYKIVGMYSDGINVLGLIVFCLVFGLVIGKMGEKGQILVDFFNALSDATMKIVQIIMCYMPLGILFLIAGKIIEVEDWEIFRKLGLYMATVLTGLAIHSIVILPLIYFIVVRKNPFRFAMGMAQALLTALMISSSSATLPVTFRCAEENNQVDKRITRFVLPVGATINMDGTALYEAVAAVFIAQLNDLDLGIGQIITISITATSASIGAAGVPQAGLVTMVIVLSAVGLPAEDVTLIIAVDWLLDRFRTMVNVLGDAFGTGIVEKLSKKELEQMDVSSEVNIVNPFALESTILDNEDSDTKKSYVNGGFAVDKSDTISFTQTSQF
The experiment in a line: Inhibition of EAAT3 (unknown origin) expressed in african green monkey COS7 cells using [3H]-glutamic acid as substrate after 10 mins by scintillation counting. It counts as cell-based, COS-7. In outline:
as §2

The target in data set [7] is T3, Sodium- and chloride-dependent GABA transporter 1. The experiment in a line: Inhibition of GAT-1 (unknown origin) expressed in african green monkey COS7 cells using [3H]-GABA as substrate after 10 mins by scintillation counting. It counts as cell-based, COS-7. In outline:
as §2
Target sequence in this assay (P30531 whole entry): as the sequence (P30531 whole entry, looked up) above

For data set [8], the target named is T5, Sodium- and chloride-dependent GABA transporter 3 (Homo sapiens, UniProt P48066).
T5 sequence (P48066 whole entry): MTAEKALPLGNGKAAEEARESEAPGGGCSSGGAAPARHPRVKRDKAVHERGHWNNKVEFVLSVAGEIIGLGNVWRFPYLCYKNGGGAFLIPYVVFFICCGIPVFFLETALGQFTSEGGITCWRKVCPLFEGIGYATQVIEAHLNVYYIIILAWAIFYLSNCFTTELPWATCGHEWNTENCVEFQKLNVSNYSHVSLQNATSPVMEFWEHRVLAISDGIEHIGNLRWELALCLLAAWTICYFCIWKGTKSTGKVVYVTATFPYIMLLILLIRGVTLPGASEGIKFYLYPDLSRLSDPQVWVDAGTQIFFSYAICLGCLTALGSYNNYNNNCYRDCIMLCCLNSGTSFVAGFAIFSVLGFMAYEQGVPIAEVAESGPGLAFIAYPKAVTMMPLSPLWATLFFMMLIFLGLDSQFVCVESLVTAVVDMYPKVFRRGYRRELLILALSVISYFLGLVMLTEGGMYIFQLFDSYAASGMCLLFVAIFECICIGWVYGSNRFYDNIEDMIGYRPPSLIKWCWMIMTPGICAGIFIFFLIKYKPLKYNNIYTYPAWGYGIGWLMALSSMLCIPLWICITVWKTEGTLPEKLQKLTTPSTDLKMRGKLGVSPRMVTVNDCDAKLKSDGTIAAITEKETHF
The experiment in a line: Inhibition of GAT-3 (unknown origin) expressed in african green monkey COS7 cells using [3H]-GABA as substrate after 10 mins by scintillation counting. It is filed as cell-based, COS-7. In outline:
as §2

Data set [9] deals with T3, Sodium- and chloride-dependent GABA transporter 1. The experiment in a line: Activity at GAT1 (unknown origin) expressed in african green monkey COS7 cells assessed as GABA release at 0.5 to 500 uM after 10 mins using [3H]-GABA pretreated for 1 hr before compound addition followed by wash out by reversed transport efflux assay. It counts as cell-based. The note with it: COS-7. The procedure, abridged:
(§3)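 Reverse-transport efflux of preloaded substrate: hDAT in MDCK GFP-hDAT cells, hNET and GAT-1 in transiently transfected COS-7 cells. Compound tested at 0.5–500 μM against vehicle (basal) release. Non-radiolabeled substrate served as the positive control for assay integrity.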
Target sequence in this assay (P30531 whole entry, looked up): as the sequence (P30531 whole entry, looked up) above

For data set [10] the target is unchanged. The experiment in a line: Non-competitive inhibition of GAT-1 (unknown origin) expressed in african green monkey COS7 cells using [3H]-GABA as substrate. It is filed as cell-based. The note with it: COS-7. The procedure, abridged:
(§4)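 Cells were preincubated with or without 20 μM compound for 10 min at room temperature. Uptake then ran with eight concentrations of unlabeled/radiolabeled substrate mix, in triplicate. Dopamine (99.9%:0.1%, 45 nM–100 μM) was used in hDAT MDCK cells and GABA (99.95%:0.05%) in GAT-1 COS-7 cells. Nonspecific uptake was subtracted, Michaelis–Menten Vmax/KM were fitted, and n≥3 independent assays were analysed by paired t-test.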
Target sequence in this assay (P30531 whole entry, looked up): as the sequence (P30531 whole entry, looked up) above

The target of data set [11] is T1, Sodium-dependent dopamine transporter. The experiment in a line: Non-competitive inhibition of human DAT expressed in MDCK cells using [3H]-dopamine as substrate. It is filed as cell-based. The procedure, abridged:
as §4

For data set [12], the target named is T6, Sodium- and chloride-dependent glycine transporter 1 (Homo sapiens, UniProt P48067).
T6 sequence (P48067 whole entry): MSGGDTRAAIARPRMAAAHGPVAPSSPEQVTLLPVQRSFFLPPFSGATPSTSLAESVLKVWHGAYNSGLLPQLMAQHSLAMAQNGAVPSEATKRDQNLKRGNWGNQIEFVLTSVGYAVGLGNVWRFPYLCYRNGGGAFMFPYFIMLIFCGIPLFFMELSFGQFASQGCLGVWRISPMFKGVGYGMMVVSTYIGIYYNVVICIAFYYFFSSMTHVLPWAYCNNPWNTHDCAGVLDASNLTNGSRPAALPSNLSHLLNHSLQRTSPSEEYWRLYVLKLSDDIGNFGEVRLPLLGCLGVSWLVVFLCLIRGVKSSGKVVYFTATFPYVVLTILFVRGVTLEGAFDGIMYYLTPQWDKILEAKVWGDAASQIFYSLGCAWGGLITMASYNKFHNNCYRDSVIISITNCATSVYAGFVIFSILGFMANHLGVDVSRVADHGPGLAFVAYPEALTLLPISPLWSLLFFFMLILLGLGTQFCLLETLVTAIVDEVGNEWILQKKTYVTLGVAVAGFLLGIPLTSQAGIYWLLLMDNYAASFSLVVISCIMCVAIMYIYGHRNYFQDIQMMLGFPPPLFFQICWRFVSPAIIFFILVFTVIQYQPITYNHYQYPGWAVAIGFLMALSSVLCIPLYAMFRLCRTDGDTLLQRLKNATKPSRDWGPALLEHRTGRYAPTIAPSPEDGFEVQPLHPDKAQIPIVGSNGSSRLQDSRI
The experiment in a line: Inhibition of GlyT1 (unknown origin) expressed in MDCK cells using [3H]-glycine as substrate after 10 mins by scintillation counting. It is filed as cell-based. The procedure, abridged: as §1

The target of data set [13] is Excitatory amino acid transporter 2 (Homo sapiens, UniProt P43004). The experiment in a line: Inhibition of EAAT2 (unknown origin) expressed in african green monkey COS7 cells using [3H]-glutamic acid as substrate after 10 mins by scintillation counting. It counts as cell-based, COS-7. In outline: as §2
Excitatory amino acid transporter 2, sequence (P43004 whole entry): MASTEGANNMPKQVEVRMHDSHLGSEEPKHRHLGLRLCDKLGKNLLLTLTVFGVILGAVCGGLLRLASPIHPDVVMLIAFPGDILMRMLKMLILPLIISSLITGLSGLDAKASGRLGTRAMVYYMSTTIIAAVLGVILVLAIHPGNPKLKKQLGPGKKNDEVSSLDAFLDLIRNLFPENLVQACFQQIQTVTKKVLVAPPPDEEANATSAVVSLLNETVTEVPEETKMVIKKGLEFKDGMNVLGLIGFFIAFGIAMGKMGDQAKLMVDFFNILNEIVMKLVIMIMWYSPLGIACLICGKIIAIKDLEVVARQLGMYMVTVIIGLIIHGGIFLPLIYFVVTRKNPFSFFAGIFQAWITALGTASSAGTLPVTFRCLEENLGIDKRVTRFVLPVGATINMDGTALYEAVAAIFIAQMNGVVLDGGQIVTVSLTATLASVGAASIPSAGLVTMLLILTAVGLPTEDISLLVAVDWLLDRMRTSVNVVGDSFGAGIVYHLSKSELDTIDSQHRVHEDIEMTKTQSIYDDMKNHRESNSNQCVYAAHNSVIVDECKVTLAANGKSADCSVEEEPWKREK
Data set [14] can be described thus: Toxicity in Wistar rat peripheral blood micronucleus.
Data set [15] concerns the target T3, Sodium- and chloride-dependent GABA transporter 1. The experiment in a line: Allosteric modulation of GAT-1 (unknown origin) expressed in african green monkey COS7 cells using [3H]-GABA as substrate at 20 uM. It is filed as cell-based. The note with it: COS-7. The procedure, abridged: as §4
Target sequence in this assay (P30531 whole entry, looked up): as the sequence (P30531 whole entry, looked up) above
In data set [16] the target is T1, Sodium-dependent dopamine transporter. The experiment in a line: Activity at human DAT expressed in MDCK cells assessed as dopamine release at 0.5 to 500 uM after 10 mins using [3H]-dopamine pretreated for 1 hr before compound addition followed by wash out by reversed transport efflux assay. It counts as cell-based. In outline:
as §3

In data set [17] the target is T2, Sodium-dependent noradrenaline transporter. The experiment in a line: Activity at human NET expressed in african green monkey COS7 cells assessed as norepinephrine release at 0.5 to 500 uM after 10 mins using [3H]-norepinephrine pretreated for 1 hr before compound addition followed by wash out by reversed transport efflux assay. It is filed as cell-based. The note with it: COS-7. The procedure, abridged: as §3

In data set [18] the target is Excitatory amino acid transporter 1 (Homo sapiens, UniProt P43003). The experiment in a line: Inhibition of EAAT1 (unknown origin) expressed in african green monkey COS7 cells using [3H]-glutamic acid as substrate after 10 mins by scintillation counting. It counts as cell-based, COS-7. The procedure, abridged: as §2
Excitatory amino acid transporter 1, sequence (P43003 whole entry): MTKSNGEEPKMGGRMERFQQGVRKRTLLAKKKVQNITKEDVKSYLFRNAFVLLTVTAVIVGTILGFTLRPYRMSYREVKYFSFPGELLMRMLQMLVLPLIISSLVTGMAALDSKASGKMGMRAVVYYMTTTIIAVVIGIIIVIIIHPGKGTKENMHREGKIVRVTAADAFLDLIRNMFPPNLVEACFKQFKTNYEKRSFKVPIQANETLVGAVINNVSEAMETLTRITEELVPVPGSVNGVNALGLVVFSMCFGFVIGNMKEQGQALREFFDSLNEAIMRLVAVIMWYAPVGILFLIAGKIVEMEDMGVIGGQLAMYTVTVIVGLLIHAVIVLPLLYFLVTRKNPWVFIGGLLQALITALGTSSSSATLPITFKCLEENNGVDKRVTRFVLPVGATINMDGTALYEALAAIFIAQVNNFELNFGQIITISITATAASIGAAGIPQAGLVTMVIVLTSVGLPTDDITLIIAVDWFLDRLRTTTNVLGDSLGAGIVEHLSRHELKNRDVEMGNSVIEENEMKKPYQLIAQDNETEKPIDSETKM
Data set [19] deals with T2, Sodium-dependent noradrenaline transporter. The experiment in a line: Non-competitive inhibition of human NET expressed in COS-7 cells using [3H]-norepinephrine as substrate.

T1 sequence (Q01959 whole entry): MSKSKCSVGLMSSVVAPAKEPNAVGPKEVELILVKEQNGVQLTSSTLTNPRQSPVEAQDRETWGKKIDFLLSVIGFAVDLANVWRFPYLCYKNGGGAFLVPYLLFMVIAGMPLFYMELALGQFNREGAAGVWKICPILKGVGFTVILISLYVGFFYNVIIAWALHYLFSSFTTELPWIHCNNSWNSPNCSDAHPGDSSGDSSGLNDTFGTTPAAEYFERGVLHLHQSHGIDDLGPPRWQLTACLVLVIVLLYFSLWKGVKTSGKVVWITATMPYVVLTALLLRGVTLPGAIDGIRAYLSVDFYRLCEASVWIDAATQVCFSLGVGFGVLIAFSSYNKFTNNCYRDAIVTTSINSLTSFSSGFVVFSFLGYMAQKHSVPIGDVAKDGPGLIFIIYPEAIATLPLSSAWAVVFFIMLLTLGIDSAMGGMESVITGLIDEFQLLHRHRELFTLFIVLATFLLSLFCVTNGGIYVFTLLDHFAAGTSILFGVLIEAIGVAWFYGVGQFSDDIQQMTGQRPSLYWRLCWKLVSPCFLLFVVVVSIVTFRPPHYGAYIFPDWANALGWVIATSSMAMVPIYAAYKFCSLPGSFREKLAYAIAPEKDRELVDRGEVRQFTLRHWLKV

Usually IC50 stands for the concentration that inhibits the measured activity by half. For the molecule `COC1OC[C@@H](Cc2ccc3c(c2)OCO3)[C@@H]1Cc1ccc2c(c1)OCO2` (stereo partly drawn) [(-)-O-METHYLCUBEBIN], the values for the 50% inhibitory concentration (IC50) in data set [1] and in data set [2] were 90.3 µM and 78.6 µM, respectively. Moreover, the inhibition result in data set [3] is “inactive”.
`O=C(O)C1=CCCN(CCOC(c2ccc(C(F)(F)F)cc2)c2ccc(C(F)(F)F)cc2)C1` came in with a half-inhibitory concentration (IC50) in [4] of 0.26 µM.
`O=C(O)C1=CCCN(CCON=C(c2ccccc2)c2ccccc2)C1`: the midpoint of inhibition in data set [4], the IC50, lay at 0.04 µM.
Regarding `O=C1OC[C@H](Cc2ccc3c(c2)OCO3)[C@H]1Cc1ccc2c(c1)OCO2` [HINOKININ], the IC50 is 8.76 µM in data set [5]; > 500 µM in data set [6]; 20.6 µM in [7]; > 500 µM in [8]; > 500 µM in data set [12]; > 100 µM in data set [13]. The IC50 is > 500 µM in data set [18], 175 µM in data set [1] and 8.35 µM in data set [2]. Moreover, the outcome in data set [9], in data set [16] and in data set [17] was inactive. In addition, the inhibition entry in data set [10], in [11] and in data set [19] was “Active” throughout. In addition, in data set [14], the Activity entry is on record as “Non-toxic”. Further, the outcome in data set [15] was Active. In addition, in [2], the inhibition entry is “Dose-dependent effect”.
Turning to `O[C@H]1OC[C@H](Cc2ccc3c(c2)OCO3)[C@H]1Cc1ccc2c(c1)OCO2`, the figures for the IC50 in data set [5], in data set [1] and in data set [2] were > 200 µM, > 200 µM and 12 µM, respectively. Also, the inhibition result in data set [2] was “Dose-dependent effect”.

The record behind these values is ChEMBL document CHEMBL2429840, “The lignan (-)-hinokinin displays modulatory effects on human monoamine and GABA transporter activities” (J Nat Prod, 2013).
